Read-outs that look alike come from different tables or passages of the source.
Tests used:
[1] = tested on: acetylated histone H3K9 of C. parvum sporozoites; test: Acetylated histone in extracellular parasites; assay type: cell-based, Cryptosporidium parvum; conditions: Fig. 4A, 10 μM, incubation 30 min
C. parvum [2] = conditions: read-out: IC50 against C. parvum, ref Bessoff et al., 2013, cited from earlier work
C. parvum [3] = test: C. parvum growth when compound is added after invasion of host cells; assay type: cell-based, Cryptosporidium parvum; conditions: 5 μM added after 3 h invasion, further 45 h, compared with DMSO control
Outline: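 HCT-8 cells (2 × 10^4/well) grown 24 h, infected with 5 × 10^4 HNJ-1 oocysts in RPMI-1640 for 3 h; test compound (5 μM) or DMSO then added for 45 h; nitazoxanide 5 μM as control. Methanol-fixed, BSA-blocked, Sporo-Glo stained; 42 fields/well imaged at 20×, parasites and nuclei counted automatically; relative to DMSO. Triplicate wells, three independent experiments.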

C. parvum [4] = conditions: 100 or 200 mg/kg; ref Theodos et al., 1998; cited from earlier work
C. parvum HNJ-1 strain = test: Initial epigenetic library compound screening for C. parvum; assay type: cell-based, Cryptosporidium parvum; conditions: for Parasite inhibition (%) (primary screening): 5 μM, 48 h, HCT-8 cells, vs DMSO, single experiment, single replicate; for inhibition at 5 µM: Cryptosporidium parvum, HCT-8, 48 h, read-out: Parasite inhibition (%) (primary screening)
C. parvum [5] = assay type: cell-based, Cryptosporidium parvum; conditions: for Parasite inhibition (%): C. parvum, 5 μM, HCT-8 cells, compound present from inoculation, 48 h; for inhibition at 5 µM: Cryptosporidium parvum, HCT-8, 48 h, read-out: Parasite inhibition (%)
HCT-8 cells = test: Cytotoxicity to HCT-8 cells; assay type: cell-based, human; conditions: read-out: Host cell IC50
C. parvum [6] = conditions: ref Darkin-Rattray et al., 1996; cited from earlier work
T. gondii RH-2F = test: T. gondii growth assay; assay type: cell-based, Toxoplasma gondii; conditions: 5 μM, positive control, HFF cells, 48 h

SMILES | Parasite inhibition (%) (primary screening) (C. parvum HNJ-1 strain) | Parasite inhibition (%) (C. parvum [5]) | IC50 (HCT-8 cells; HCT-8 cells, 48 h) [µM] | inhibition at 5 µM (C. parvum HNJ-1 strain) [%] | inhibition at 5 µM (C. parvum [5]) [%] | IC50 (HCT-8 cells; Homo sapiens, HCT-8, 48 h) [µM] | further results
CC(=O)Oc1ccccc1C(=O)Nc1ncc([N+](=O)[O-])s1 [nitazoxanide] | – | – | – | – | – | – | Density of bands of H3K9Ac/H3 normalized by the loading control [1]: increased; IC50 (C. parvum [2]): 3.7 µM; IC50 (C. parvum [2]; listed as Nitazoxanide): ~3.7 µM; relative number of C. parvum (C. parvum [3]): 44.9 ± 7.3%; reduction of the parasite in C. parvum-infected SCID mice (C. parvum [4]): ineffective
CN(C)c1ccc(C(=O)NCCCCCCC(=O)NO)cc1 [M-344] | 71 | 71.3 ± 1.7% | 2.3 ± 0.2 | – | – | – | –
O=C(/C=C/C#Cc1cccc(NS(=O)(=O)c2ccccc2)c1)NO [Oxamflatin] | – | – | – | 100 | 49.8 ± 4 | 2.5 ± 0.1 | –
CC(=O)Nc1ccc(C(=O)Nc2ccccc2N)cc1 [CI-994] | – | no effect on growth inhibition | – | 88 | -15.7 ± 8.4 | 24.6 ± 2.4 | –
O=Nc1ccc(O)c2ncccc12 [NSC-3852] | 88 | 64.4 ± 0.4% | 36.7 ± 1 | – | – | – | –
CC(/C=C/C(=O)NO)=C\[C@@H](C)C(=O)c1ccc(N(C)C)cc1 [TrichostatinA] | 76 | 75.7 ± 0.8% | 1.6 ± 0.1 | – | – | – | –
CCC(=O)CCCCC[C@@H]1NC(=O)[C@H]2CCCCN2C(=O)[C@H]([C@@H](C)CC)NC(=O)[C@H](Cc2cn(OC)c3ccccc23)NC1=O [Apicidin] | – | – | – | 83 | 83.5 ± 1.4 | 1.5 ± 0.1 | minimum concentration at which all C. parvum growth was inhibited (C. parvum [6]): 45 µM
CCc1nc(N)nc(N)c1-c1ccc(Cl)cc1 [pyrimethamine] | – | – | – | – | – | – | growth of T. gondii (T. gondii RH-2F): completely inhibited
O=C1c2ccccc2C(=O)c2c(NCCc3ccc(O)cc3)ccc(NCCc3ccc(O)cc3)c21 [BML-266] | 97 | 64.7 ± 3.9% | 51.2 ± 0.6 | – | – | – | –
O=C(CCCCCN1C(=O)c2cccc3cccc(c23)C1=O)NO [Scriptaid] | – | did not inhibit the growth | – | 10 | 4 ± 5.7 | 11.9 ± 1.3 | –

Source: paper PMC7593347 (International Journal for Parasitology: Drugs and Drug …, 2020)
